Here are results for four molecules from ChEMBL document CHEMBL1130261, “Identification of novel farnesyl protein transferase inhibitors using three-dimensional database searching methods” (J Med Chem, 1997).

Type in all cases: protein-complex assay
The target in experiment [1] is Geranylgeranyl transferase type I (Homo sapiens, UniProt P49354+P53609). Nature of the experiment: Inhibitory activity against Geranylgeranyl transferase type I.
Experiment [2] has as its target T1, Protein farnesyltransferase (Homo sapiens, UniProt P49354+P49356). Briefly: Inhibition of farnesyltransferase (FTP) at 20 ug/mL. In outline: (§1)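 Primary scintillation proximity assay (SPA) following the kit protocol, with a biotinylated substrate peptide bearing the K-Ras carboxy-terminal sequence.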
In experiment [3] the target is T1, Protein farnesyltransferase. Briefly: Inhibitory activity against recombinant human farnesyltransferase.
Experiment [4] has as its target Protein farnesyl/geranylgeranyl transferase (Homo sapiens) (UniProt P49354+P49356+P53609). Briefly: Selectivity was expressed as the ratio of the Geranylgeranyl transferase type I to FPT inhibitory activities (IC50).
For experiment [5], the target named is T1, Protein farnesyltransferase. Briefly: Inhibitory activity against farnesyltransferase (FPT) (20 ug/mL). The method in brief:
as §1

For experiment [6] the target is unchanged. Nature of the experiment: Inhibition of Farnesyltransferase (FPT) in FPT Ras/TCA assay. In outline:
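Secondary FPT assay measuring transfer of [³H]farnesyl from [³H]farnesyl pyrophosphate to His₆-H-Ras-CVLS. Labelled protein was collected by TCA precipitation. IC50 values were obtained from this Ras/TCA format.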

For experiment [7] the target is unchanged. Nature of the experiment: Inhibition of Farnesyltransferase.

In the case of `Clc1ccc2c(c1)S[C@H](Cn1ccnc1)[C@@H]2OCc1cccnc1Cl`, the values for the IC50 in experiment [1] and in experiment [3] were 3.3 µM and 1300 nM, respectively. For the same molecule, in experiment [2], the inhibition worked out at 95%. Moreover, the Selectivity ratio in experiment [4] amounted to 2.5.
As for `Clc1ccc2c(c1)S[C@H](Cn1ccnc1)[C@@H]2OCc1cnc2cc3c(cc2c1Cl)OCO3`, the IC50 in experiment [1] stood at 1.4 µM; in experiment [6], 3.1 µM; in experiment [3], 2500 nM. The same molecule had an inhibition in experiment [5] of 69%. In experiment [4], the Selectivity ratio is 0.6.
Take `Clc1ccc(COC2c3c(Cl)cccc3SC2Cn2ccnc2)cc1` (stereo unspecified): the inhibition in experiment [5] stood at 95%. Also, the IC50 is 16 µM in experiment [7] and 1300 nM in experiment [3].
For the molecule `Fc1ccc2c(c1)[C@@H](OCc1ccc(Cl)cc1Cl)[C@@H](Cn1ccnc1)S2`, the values for the IC50 in experiment [1] and in experiment [3] were 18.3 µM and 700 nM, respectively. In experiment [5], this molecule gave an inhibition of 91%. The Selectivity ratio in experiment [4] came out at 26.1.
